Measured values published in ChEMBL document CHEMBL4373647, “Design, synthesis, and antimicrobial evaluation of 1,4-dihydroindeno[1,2-c]pyrazole tethered carbohydrazide hybrids: exploring their in silico ADMET, ergosterol inhibition and ROS inducing potential” (Medchemcomm, 2019).
Converted amounts (≈) assume the structure as drawn. The source made the active and inactive calls. No cut-off for these calls is given here.

Legend:
Format in all cases: functional
Bacillus subtilis [1] = assay: Antibacterial activity against Bacillus subtilis MTCC 121 assessed as inhibition of bacterial growth incubated for 24 hrs by agar well diffusion method; settings: MTCC 121, 24 h
Summary of the method: (§1)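 Strains from MTCC; inoculum at 0.5 McFarland spread on Mueller-Hinton agar; 6 mm wells loaded with compound over 125–0.97 µg/mL; ciprofloxacin positive control (same range), DMSO negative control. Plates held 24 h at 37 °C; MIC taken as lowest concentration giving a clear inhibition zone. Triplicate runs, mean MIC reported.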

Staphylococcus aureus [2] = assay: Antibacterial activity against Staphylococcus aureus MLS-16 MTCC 2940 assessed as inhibition of bacterial growth incubated for 24 hrs by agar well diffusion method; settings: MLS-16 MTCC 2940, 24 h; summary of the method: as §1
Micrococcus luteus [3] = assay: Antibacterial activity against Micrococcus luteus MTCC 2470 assessed as inhibition of bacterial growth incubated for 24 hrs by agar well diffusion method; settings: MTCC 2470, 24 h; summary of the method: as §1
Raoultella planticola [4] = assay: Antibacterial activity against Klebsiella planticola MTCC 530 assessed as inhibition of bacterial growth incubated for 24 hrs by agar well diffusion method; settings: MTCC 530, 24 h; summary of the method: as §1
Staphylococcus aureus [5] = assay: Antibacterial activity against Staphylococcus aureus MTCC 96 assessed as inhibition of bacterial growth incubated for 24 hrs by agar well diffusion method; settings: MTCC 96, 24 h; summary of the method: as §1
Candida albicans = assay: Antifungal activity against Candida albicans MTCC 3017 assessed as inhibition of fungal growth incubated for 24 hrs by agar well diffusion method
Summary of the method: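 Candida strains from MTCC, pre-cultured and spread on Mueller Hinton agar. Wells received compound dissolved in 10% DMSO, 125–0.97 µg/mL; miconazole standard over the same range, DMSO negative control. After 24 h at 37 °C, MIC was read as the lowest concentration giving an inhibition zone. Duplicate experiments, means given.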

Pseudomonas aeruginosa [6] = assay: Antibacterial activity against Pseudomonas aeruginosa MTCC 2453 assessed as inhibition of bacterial growth incubated for 24 hrs by agar well diffusion method; settings: MTCC 2453, 24 h; summary of the method: as §1
Escherichia coli [7] = assay: Antibacterial activity against Escherichia coli MTCC 739 assessed as inhibition of bacterial growth incubated for 24 hrs by agar well diffusion method; settings: MTCC 739, 24 h; summary of the method: as §1
Micrococcus luteus [8] = assay: Bactericidal activity against Micrococcus luteus MTCC 2470 assessed as bacterial killing incubated for 24 hrs; settings: MTCC 2470, 24 h
Summary of the method: (§2)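 Broth tube assay: compound at 0–125 µg/mL in Mueller Hinton broth, overnight culture added to 0.5 McFarland (1.5 × 10^8 cfu/mL), held 24 h at 37 °C. 10 µL from each tube plated on Mueller Hinton agar. MBC is the lowest concentration that kills the strain. Duplicates, means reported.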

Raoultella planticola [9] = assay: Bactericidal activity against Klebsiella planticola MTCC 530 assessed as bacterial killing incubated for 24 hrs; settings: MTCC 530, 24 h; summary of the method: as §2
Escherichia coli [10] = assay: Bactericidal activity against Escherichia coli MTCC 739 assessed as bacterial killing incubated for 24 hrs; settings: MTCC 739, 24 h; summary of the method: as §2
Pseudomonas aeruginosa [11] = assay: Bactericidal activity against Pseudomonas aeruginosa MTCC 2453 assessed as bacterial killing incubated for 24 hrs; settings: MTCC 2453, 24 h; summary of the method: as §2
Bacillus subtilis [12] = assay: Bactericidal activity against Bacillus subtilis MTCC 121 assessed as bacterial killing incubated for 24 hrs; settings: MTCC 121, 24 h; summary of the method: as §2
Staphylococcus aureus [13] = assay: Bactericidal activity against Staphylococcus aureus MLS-16 MTCC 2940 assessed as bacterial killing incubated for 24 hrs; settings: MLS-16 MTCC 2940, 24 h; summary of the method: as §2
Staphylococcus aureus [14] = assay: Bactericidal activity against Staphylococcus aureus MTCC 96 assessed as bacterial killing incubated for 24 hrs; settings: MTCC 96, 24 h; summary of the method: as §2

## COc1ccc2c(c1)Cc1c(C(=O)N/N=C/c3cc(OC)c(OC)c(OC)c3)n[nH]c1-2
Bacillus subtilis [1]
  MIC: 3.9 µg/mL (≈ 9.23 µM)
Staphylococcus aureus [2]
  MIC: 7.8 µg/mL (≈ 18.5 µM)
Micrococcus luteus [3]
  MIC: 3.9 µg/mL (≈ 9.23 µM)
Raoultella planticola [4]
  MIC: > 125 µg/mL
Staphylococcus aureus [5]
  MIC: 15.6 µg/mL (≈ 36.9 µM)
Candida albicans; MTCC 3017, 24 h
  MIC: > 125 µg/mL
Pseudomonas aeruginosa [6]
  MIC: > 125 µg/mL
Escherichia coli [7]
  MIC: > 125 µg/mL

## COc1ccc2c(c1)Cc1c(C(=O)N/N=C/c3ccc(Cl)cc3)n[nH]c1-2
Bacillus subtilis [1]
  MIC: 7.8 µg/mL (≈ 21.3 µM)
Staphylococcus aureus [2]
  MIC: 7.8 µg/mL (≈ 21.3 µM)
Micrococcus luteus [3]
  MIC: 3.9 µg/mL (≈ 10.6 µM)
Raoultella planticola [4]
  MIC: > 125 µg/mL
Staphylococcus aureus [5]
  MIC: 3.9 µg/mL (≈ 10.6 µM)
Candida albicans; MTCC 3017, 24 h
  MIC: > 125 µg/mL
Pseudomonas aeruginosa [6]
  MIC: > 125 µg/mL
Escherichia coli [7]
  MIC: 3.9 µg/mL (≈ 10.6 µM)

## O=C(N/N=C/c1ccc(Cl)cc1)c1n[nH]c2c1Cc1cc(F)ccc1-2
Bacillus subtilis [1]
  MIC: 7.8 µg/mL (≈ 22 µM)
Staphylococcus aureus [2]
  MIC: 15.6 µg/mL (≈ 44 µM)
Micrococcus luteus [3]
  MIC: > 125 µg/mL
Raoultella planticola [4]
  MIC: > 125 µg/mL
Staphylococcus aureus [5]
  MIC: 15.6 µg/mL (≈ 44 µM)
Candida albicans; MTCC 3017, 24 h
  MIC: > 125 µg/mL
Pseudomonas aeruginosa [6]
  MIC: > 125 µg/mL
Escherichia coli [7]
  MIC: > 125 µg/mL

## O=C(O)c1cn(C2CC2)c2cc(N3CCNCC3)c(F)cc2c1=O [CIPROFLOXACIN]
Micrococcus luteus [8]
  MBC: 1.9 µg/mL (≈ 5.73 µM)
Bacillus subtilis [1]
  MIC: 0.9 µg/mL (≈ 2.72 µM)
Staphylococcus aureus [2]
  MIC: 0.9 µg/mL (≈ 2.72 µM)
Micrococcus luteus [3]
  MIC: 0.9 µg/mL (≈ 2.72 µM)
Raoultella planticola [9]
  MBC: 1.9 µg/mL (≈ 5.73 µM)
Raoultella planticola [4]
  MIC: 0.9 µg/mL (≈ 2.72 µM)
Escherichia coli [10]
  MBC: 1.9 µg/mL (≈ 5.73 µM)
Pseudomonas aeruginosa [11]
  MBC: 1.9 µg/mL (≈ 5.73 µM)
Staphylococcus aureus [5]
  MIC: 0.9 µg/mL (≈ 2.72 µM)
Candida albicans
  MIC: inactive
Bacillus subtilis [12]
  MBC: 1.9 µg/mL (≈ 5.73 µM)
Pseudomonas aeruginosa [6]
  MIC: 0.9 µg/mL (≈ 2.72 µM)
Staphylococcus aureus [13]
  MBC: 1.9 µg/mL (≈ 5.73 µM)
Staphylococcus aureus [14]
  MBC: 1.9 µg/mL (≈ 5.73 µM)
Escherichia coli [7]
  MIC: 0.9 µg/mL (≈ 2.72 µM)

## O=C(N/N=C/c1ccc(Br)cc1)c1n[nH]c2c1Cc1ccccc1-2
Bacillus subtilis [1]
  MIC: 15.6 µg/mL (≈ 40.9 µM)
Staphylococcus aureus [2]
  MIC: 15.6 µg/mL (≈ 40.9 µM)
Micrococcus luteus [3]
  MIC: > 125 µg/mL
Raoultella planticola [4]
  MIC: > 125 µg/mL
Staphylococcus aureus [5]
  MIC: 15.6 µg/mL (≈ 40.9 µM)
Candida albicans; MTCC 3017, 24 h
  MIC: > 125 µg/mL
Pseudomonas aeruginosa [6]
  MIC: > 125 µg/mL
Escherichia coli [7]
  MIC: > 125 µg/mL

## COc1cc(/C=N/NC(=O)c2n[nH]c3c2Cc2ccccc2-3)cc(OC)c1OC
Bacillus subtilis [1]
  MIC: 7.8 µg/mL (≈ 19.9 µM)
Staphylococcus aureus [2]
  MIC: 15.6 µg/mL (≈ 39.8 µM)
Micrococcus luteus [3]
  MIC: > 125 µg/mL
Raoultella planticola [4]
  MIC: > 125 µg/mL
Staphylococcus aureus [5]
  MIC: 15.6 µg/mL (≈ 39.8 µM)
Candida albicans; MTCC 3017, 24 h
  MIC: > 125 µg/mL
Pseudomonas aeruginosa [6]
  MIC: > 125 µg/mL
Escherichia coli [7]
  MIC: > 125 µg/mL

## COc1ccc2c(c1)Cc1c(C(=O)N/N=C/c3ccc(Br)cc3)n[nH]c1-2
Bacillus subtilis [1]
  MIC: > 125 µg/mL
Staphylococcus aureus [2]
  MIC: > 125 µg/mL
Micrococcus luteus [3]
  MIC: > 125 µg/mL
Raoultella planticola [4]
  MIC: > 125 µg/mL
Staphylococcus aureus [5]
  MIC: > 125 µg/mL
Candida albicans; MTCC 3017, 24 h
  MIC: > 125 µg/mL
Pseudomonas aeruginosa [6]
  MIC: > 125 µg/mL
Escherichia coli [7]
  MIC: > 125 µg/mL

## COc1cc(/C=N/NC(=O)c2n[nH]c3c2Cc2cc(F)ccc2-3)cc(OC)c1OC
Bacillus subtilis [1]
  MIC: 3.9 µg/mL (≈ 9.5 µM)
Staphylococcus aureus [2]
  MIC: 7.8 µg/mL (≈ 19 µM)
Micrococcus luteus [3]
  MIC: 7.8 µg/mL (≈ 19 µM)
Raoultella planticola [4]
  MIC: 7.8 µg/mL (≈ 19 µM)
Staphylococcus aureus [5]
  MIC: 3.9 µg/mL (≈ 9.5 µM)
Candida albicans; MTCC 3017, 24 h
  MIC: > 125 µg/mL
Pseudomonas aeruginosa [6]
  MIC: 7.8 µg/mL (≈ 19 µM)
Escherichia coli [7]
  MIC: 3.9 µg/mL (≈ 9.5 µM)
